Measurements: ChEMBL document CHEMBL4715912, “Discovery of a novel series of indolinylpyrimidine-based GPR119 agonists: Elimination of ether-a-go-go-related gene liability using a hydrogen bond acceptor-focused approach” (Bioorg Med Chem, 2021)
Active and inactive are the calls of the source. The calls are words filed in the database; no cut-off is given here.

What was measured:
Rattus norvegicus [1] = assay: Antidiabetic activity in po dosed N-STZ 1.5 rat assessed as reduction in GHB level for 4 weeks; type: functional, organism-based; settings: dose 1-3 mg/kg
Procedure, shortened: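 Male N-STZ-1.5 rats kept under time-restricted feeding, treated for 4 weeks; GHb measured before and after treatment and expressed also as percentage change.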

[2] = Intrinsic clearance in rat liver microsomes at 1 uM measured after 15 to 30 mins in presence of NADPH generating system by LC/MS/MS analysis; type: ADME, Microsome; settings: time 15-30 min, read-out: CLH
Procedure, shortened: (§1)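 Human or rat liver microsomes at 0.2 mg/mL protein in 50 mM potassium phosphate pH 7.4 with 1 µM compound; reaction started with NADPH-generating system (5 mM MgCl2, 5 mM glucose-6-phosphate, 0.5 mM β-NADP+, 1.5 units/mL G6PDH). Stopped with acetonitrile at 15 and 30 min, parent by LC/MS/MS; rate from concentration–time slope, expressed as µL/min/mg.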

[3] = Intrinsic clearance in human liver microsomes at 1 uM measured after 15 to 30 mins in presence of NADPH generating system by LC/MS/MS analysis; type: ADME, Microsome; settings: time 15-30 min, read-out: CLH; procedure, shortened: as §1
[4] = MRT in rat at 1 mg/kg, po by LC/MS/MS analysis; type: ADME, organism-based; settings: in vivo
Procedure, shortened: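 Cassette dosing, given by mouth at 1 mg/kg in 0.5% methylcellulose aqueous solution, with intravenous arm at 0.1 mg/kg, to non-fasted animals. Blood collected after dosing, plasma deproteinized and centrifuged, compound measured by LC/MS/MS.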

Rattus norvegicus [5] = assay: Antidiabetic activity in po dosed N-STZ 1.5 rat assessed as reduction in glucose level pre-treated for 60 mins followed by 1.5 g/kg glucose treatment and measured up to 120 mins by OGTT; type: functional, organism-based; settings: dose 1-3 mg/kg, time min <=180
Procedure, shortened: (§2)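 Male N-STZ1.5 rats, 25–30 weeks old, fasted overnight, dosed orally with compound or 0.5% methylcellulose vehicle; 60 min later oral glucose load 1.5 g/kg. Tail-vein blood taken pre-dose, at 0, 10, 30, 60 and 120 min; plasma glucose by autoanalyzer, insulin by radioimmunoassay. AUC computed; mean ± SD, n = 6; one-tailed Williams' test.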

[6] = Partition coefficient, logD between 1-octanol and pH 7.4 aqueous buffer by chromatographic analysis; type: physicochemical; settings: 1-octanol/pH 7.4 aqueous buffer
Procedure, shortened: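 LogD at pH 7.4, octanol/aqueous buffer partition, estimated by a chromatographic method adapted from a published procedure.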

Rattus norvegicus [7] = assay: Antidiabetic activity in N-STZ 1.5 rat assessed as reduction in glucose level at 1 mg/kg, po pre-treated for 60 mins followed by 1.5 g/kg glucose treatment and measured up to 120 mins by OGTT; type: functional, organism-based; settings: time min <=180; procedure, shortened: as §2
[8] = biological target: T1, Glucose-dependent insulinotropic receptor (Mus musculus, UniProt Q7TQP3); assay: Agonist activity at GPR119 in glucose-induced mouse L cells assessed as induction of GLP-1 secretion after 2 hrs by ELISA
T1 sequence (Q7TQP3 whole entry): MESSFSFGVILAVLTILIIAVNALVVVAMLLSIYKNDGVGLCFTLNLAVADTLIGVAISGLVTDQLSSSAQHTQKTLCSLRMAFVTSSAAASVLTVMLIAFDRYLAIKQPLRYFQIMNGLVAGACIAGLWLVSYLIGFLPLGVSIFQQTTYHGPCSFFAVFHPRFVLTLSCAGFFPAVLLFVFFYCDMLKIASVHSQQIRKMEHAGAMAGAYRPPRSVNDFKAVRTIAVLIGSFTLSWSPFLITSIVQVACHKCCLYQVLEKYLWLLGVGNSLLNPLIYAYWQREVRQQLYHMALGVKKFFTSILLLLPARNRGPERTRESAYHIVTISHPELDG
Procedure, shortened: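 GLUTag cells (murine L cell line) seeded at 1 × 10^4 cells/well on poly-L-lysine, switched to low-glucose DMEM overnight, washed with HBSS, then exposed to compounds in KRBH buffer with 0.2% fatty acid free BSA and 10 mmol/L glucose for 2 h at 37 °C. Active GLP-1 in supernatant by ELISA; EC50 from n = 2.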

[9] = biological target: T2, Glucose-dependent insulinotropic receptor (Homo sapiens, UniProt Q8TDV5); assay: Agonist activity at human GPR119 expressed in CHO cells co-expressing cyclic AMP response element incubated for 2 hrs by steady-glo luciferase assay; type: cell-based
T2 sequence (Q8TDV5 whole entry): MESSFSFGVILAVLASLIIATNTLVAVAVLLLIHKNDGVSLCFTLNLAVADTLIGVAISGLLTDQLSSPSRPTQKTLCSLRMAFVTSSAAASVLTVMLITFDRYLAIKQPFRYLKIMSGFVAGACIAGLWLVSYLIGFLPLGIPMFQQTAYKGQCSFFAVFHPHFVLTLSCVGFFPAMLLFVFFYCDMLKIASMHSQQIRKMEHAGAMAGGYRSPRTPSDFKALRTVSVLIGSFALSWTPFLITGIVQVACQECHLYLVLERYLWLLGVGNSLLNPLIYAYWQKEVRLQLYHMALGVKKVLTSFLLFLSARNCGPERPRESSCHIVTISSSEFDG
Procedure, shortened: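 CHO cells stably expressing human GPR119, seeded at 10,000 cells/well in MEM α with 500 µg/mL Geneticin overnight, then exposed to graded compound concentrations in MEM α/20 mmol/L HEPES/0.1% BSA for 2 h. cAMP-driven luciferase read with Steady-Glo. Response normalized between vehicle and a 10 µM reference agonist; EC50 as mean of n = 2.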

[10] = biological target: T3, Glucose-dependent insulinotropic receptor (Rattus norvegicus, UniProt Q7TQN8); assay: Agonist activity at rat GPR119 expressed in CHO cells co-expressing cyclic AMP response element incubated for 2 hrs by steady-glo luciferase assay; type: cell-based
T3 sequence (Q7TQN8 whole entry): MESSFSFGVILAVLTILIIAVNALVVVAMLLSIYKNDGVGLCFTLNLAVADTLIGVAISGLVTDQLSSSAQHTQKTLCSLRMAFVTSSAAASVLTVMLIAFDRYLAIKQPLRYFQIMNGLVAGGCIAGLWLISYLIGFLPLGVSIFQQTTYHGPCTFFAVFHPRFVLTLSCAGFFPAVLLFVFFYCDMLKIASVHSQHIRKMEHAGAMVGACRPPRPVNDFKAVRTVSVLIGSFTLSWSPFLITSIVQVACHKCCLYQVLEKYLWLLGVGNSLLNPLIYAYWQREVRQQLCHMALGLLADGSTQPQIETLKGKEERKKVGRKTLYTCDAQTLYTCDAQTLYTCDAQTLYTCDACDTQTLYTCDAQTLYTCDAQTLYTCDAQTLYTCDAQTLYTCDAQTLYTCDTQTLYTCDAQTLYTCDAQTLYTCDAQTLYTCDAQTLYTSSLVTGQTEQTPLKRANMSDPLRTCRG
Procedure, shortened: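 Rat GPR119-expressing cells, cAMP-induced luciferase read with Steady-Glo after 2 h compound exposure in MEM α/HEPES/BSA buffer. Activity scaled between vehicle and a 10 µM reference agonist; EC50 mean of n = 2.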

[11] = Total clearance in rat at 0.1 mg/kg, iv by LC/MS/MS analysis; type: ADME, organism-based; settings: in vivo
Procedure, shortened: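 Cassette intravenous dosing at 0.1 mg/kg to non-fasted animals. Plasma taken from blood samples, deproteinized and centrifuged, and compound levels in supernatant quantified by LC/MS/MS.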

microsomal CLint at 1 µM [2]: 1 µL/min/mg | microsomal CLint at 1 µM [3]: 9 µL/min/mg | MRT [4]: 3.8 h | logD [6]: 3.3 | EC50 [8]: 19 nM | EC50 [9]: 16 nM | EC50 [10]: 120 nM | clearance [11]: 2.47 mL/min/kg
SMILES: CC(C)c1noc(N2CCC(Oc3cc(N4CCc5cc(N6CCC[C@H](O)C6=O)ccc54)ncn3)CC2)n1
Activity (Rattus norvegicus [1]): Dose-dependent effect | Activity (Rattus norvegicus [5]): Dose-dependent effect | Activity (Rattus norvegicus [7]): Active
